Data set [1] deals with Escherichia coli. As to the kind of experiment: Activity of Escherichia coli adenylate kinase by Lineweaver-Burk plot analysis relative to ATP. In outline: (§1)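 Substrate kinetics in a pyruvate kinase/lactate dehydrogenase-coupled assay: 0.1 M Tris-HCl pH 7.6, 2 mM MgSO4, 0.12 M KCl, 0.3 mM PEP, 0.38 mM NADH, 0.25 mM AMP. A340 change over 5 min at 23 °C. Derivatives screened first at ca. 0.8 mM. Five or more substrate levels; KM and Vmax (relative to ATP) taken from linear Lineweaver-Burk plots.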

Data set [2] has as its system Escherichia coli. As to the kind of experiment: Activity of Escherichia coli adenylate kinase by Lineweaver-Burk plot analysis. In outline:
as §1

Data set [3] has as its system O=C(CI)NCCCCCNc1ncnc2c1ncn2[C@@H]1O[C@H](COP(=O)(O)OP(=O)(O)OP(=O)(O)O)[C@@H](O)[C@H]1O. As to the kind of experiment: (§2) Activity of Sprague-Dawley rat liver adenylate kinase 2 by Lineweaver-Burk plot analysis relative to ATP. In outline:
as §1

The test system of data set [4] is CCCSc1nc2c(N)ncnc2n1[C@@H]1O[C@H](COP(=O)(O)OP(=O)(O)OP(=O)(O)O)[C@@H](O)[C@H]1O. The data set is described as §2. In outline:
as §1

In data set [5] the test system is Nc1ncnc2c1ncn2[C@@H]1O[C@H](COP(=O)(O)OP(=O)(O)OP(=O)(O)O)[C@@H](O)[C@H]1O. The data set is described as §2. Put shortly:
as §1

For data set [6], the system named is CSc1nc2c(N)ncnc2n1[C@@H]1O[C@H](COP(=O)(O)OP(=O)(O)OP(=O)(O)O)[C@@H](O)[C@H]1O. Described as §2. Put shortly:
as §1

For data set [7], the system named is O=C(CI)NCCCCCNc1ncnc2c1ncn2[C@@H]1O[C@H](COP(=O)(O)OP(=O)(O)OP(=O)(O)O)[C@@H](O)[C@H]1O. The experiment in a line: (§3) Activity of Sprague-Dawley rat liver adenylate kinase 2 by Lineweaver-Burk plot analysis. Put shortly:
as §1

Data set [8] has as its system CCCSc1nc2c(N)ncnc2n1[C@@H]1O[C@H](COP(=O)(O)OP(=O)(O)OP(=O)(O)O)[C@@H](O)[C@H]1O. The description is as §3. Put shortly: as §1
Data set [9] has as its system Nc1ncnc2c1ncn2[C@@H]1O[C@H](COP(=O)(O)OP(=O)(O)OP(=O)(O)O)[C@@H](O)[C@H]1O. The data set is described as §3. Put shortly: as §1
The subject of data set [10] is CSc1nc2c(N)ncnc2n1[C@@H]1O[C@H](COP(=O)(O)OP(=O)(O)OP(=O)(O)O)[C@@H](O)[C@H]1O. The description is as §3. In outline: as §1

As to `Nc1ncnc2c1ncn2[C@@H]1O[C@H](COP(=O)(O)OP(=O)(O)OP(=O)(O)O)[C@@H](O)[C@H]1O`, in [1], the Vmax worked out at 0.06%.
Usually Km stands for the substrate concentration at which the rate is half of its maximum. As for `O=C(CI)NCCCCNc1ncnc2c1ncn2[C@@H]1O[C@H](COP(=O)(O)OP(=O)(O)OP(=O)(O)O)[C@@H](O)[C@H]1O`, in [1], the Michaelis constant (Km) was found to be 2500 µM. For the same compound, in data set [2], the Vmax worked out at 0.12%.
Consider “Adenylate kinase 2, mitochondrial (Rattus norvegicus) (from UniProt P29410)”, for which the Vmax in data set [3] was found to be 21%; in [4] it was 15.7%; in data set [5] it was 100%; in [6], 5%. In addition, the Km in data set [7] amounted to 1000 µM; in data set [8], 60 µM; in [9] it was 90 µM; in [10], 180 µM.

For the origin of these results see ChEMBL document CHEMBL3244193, “Design of species- or isozyme-specific enzyme inhibitors. 3. Species and isozymic differences between mammalian and bacterial adenylate kinases in substituent tolerance in an enzyme-substrate complex” (J Med Chem, 1979).
